ChEMBL document CHEMBL1148216, “New nardosinanes and 19-oxygenated ergosterols from the soft coral Nephthea armata collected in Taiwan” (J Nat Prod, 2004)

Tests used:
Format in all cases: functional, cell-based
P388 = test: Cytotoxicity against mouse P388 cells
How it was run: (§1)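 Cytotoxicity was run by a previously described procedure, with mithramycin as the positive control, and IC50 values were derived. P-388 cells were a gift from an academic laboratory, and the A549 and HT-29 cells were obtained from a culture collection.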

HT-29 = test: Cytotoxicity against human HT29 cells; how it was run: as §1
A549 = test: Cytotoxicity against human A549 cells; how it was run: as §1

Structure (SMILES)	IC50 (P388) [µM]	IC50 (HT-29) [µM]	IC50 (A549) [µM]
C[C@@H]1C(=O)O[C@H]2CCC3=CC(=O)C[C@H](C)[C@@]3(C)[C@H]21	> 50	> 50	> 50
C[C@H]1[C@H]2[C@@H](CCC3=C[C@@H](O)C[C@H](C)[C@]32C)O[C@@H]1O [ARMATIN A]	> 50	> 50	> 50
C[C@@H]1C(=O)O[C@@H]2CCC3=C[C@@H](O)C[C@H](C)[C@@]3(C)[C@@H]12 [ARMATIN B]	> 50	> 50	> 50
CO[C@H]1O[C@@H]2CCC3=C[C@@H](O)C[C@H](C)[C@@]3(C)[C@H]2[C@@H]1C [ARMATIN C]	> 50	> 50	> 50
CO[C@@H]1O[C@H]2CCC3=C[C@@H](O)C[C@H](C)[C@@]3(C)[C@H]2[C@@H]1C [ARMATIN D]	> 50	> 50	> 50
CO[C@@H]1O[C@H]2CCC3=CC(=O)C[C@H](C)[C@@]3(C)[C@H]2[C@@H]1C [ARMATIN E]	> 50	> 50	> 50
C=C(CC[C@@H](C)[C@H]1CC[C@H]2[C@@H]3C[C@H]4O[C@]45C[C@@H](O)CC[C@]5(COC(C)=O)[C@H]3CC[C@]12C)C(C)C [ARMATINOL A]	6.1	6.5	7.6
C=C(CC[C@@H](C)[C@H]1CC[C@H]2[C@@H]3C[C@@H](O)[C@@]4(O)C[C@@H](O)CC[C@]4(COC(C)=O)[C@H]3CC[C@]12C)C(C)C [ARMATINOL B]	3.2	3.1	–
CO[C@H](C(=O)[C@@H](O)[C@@H](C)O)[C@@H]1Cc2cc3cc(O[C@H]4C[C@@H](O[C@@H]5C[C@@H](O)[C@H](O)[C@@H](C)O5)[C@H](O)[C@@H](C)O4)c(C)c(O)c3c(O)c2C(=O)[C@H]1O[C@H]1C[C@@H](O[C@@H]2C[C@@H](O)[C@@H](O[C@@H]3C[C@](C)(O)[C@H](O)[C@@H](C)O3)[C@@H](C)O2)[C@H](O)[C@@H](C)O1 [PLICAMYCIN]	0.1	0.3	0.2
